Broadly, the IC50 is the concentration that gives 50% inhibition.

A value given as a limit tells only on which side of the number the result lay.

Experiment [1] has as its target Bcr/Abl fusion protein (Homo sapiens, UniProt P00519). Briefly: Inhibition of BCR/ABL (unknown origin) after 40 mins by ADP-Glo kinase assay. Type of experiment: protein assay. For orientation: ADP-Glo turns the ADP formed in a reaction into a luminescent signal.
Experiment [2] has as its system K562. The experiment can be described thus: Antiproliferative activity against Bcr/Abl positive human K562 cells after 48 hrs by MTT method. Type of experiment: functional, cell-based. To be noted: K562, 48 h. The gist of the method: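 Bcr–Abl positive K562 cells in exponential growth plated at 1 × 10⁴ cells/well and incubated 24 h at 37 °C. Compounds then added at various concentrations for 48 h. MTT (5 mg/mL) added for 4 h at 37 °C, supernatant discarded, formazan dissolved in DMSO. Absorbance read at 570 nm.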
For orientation: Tetrazolium dyes change colour on reduction, which living cells bring about.

Chain of Bcr/Abl fusion protein (P00519 whole entry, the tested form may be a part): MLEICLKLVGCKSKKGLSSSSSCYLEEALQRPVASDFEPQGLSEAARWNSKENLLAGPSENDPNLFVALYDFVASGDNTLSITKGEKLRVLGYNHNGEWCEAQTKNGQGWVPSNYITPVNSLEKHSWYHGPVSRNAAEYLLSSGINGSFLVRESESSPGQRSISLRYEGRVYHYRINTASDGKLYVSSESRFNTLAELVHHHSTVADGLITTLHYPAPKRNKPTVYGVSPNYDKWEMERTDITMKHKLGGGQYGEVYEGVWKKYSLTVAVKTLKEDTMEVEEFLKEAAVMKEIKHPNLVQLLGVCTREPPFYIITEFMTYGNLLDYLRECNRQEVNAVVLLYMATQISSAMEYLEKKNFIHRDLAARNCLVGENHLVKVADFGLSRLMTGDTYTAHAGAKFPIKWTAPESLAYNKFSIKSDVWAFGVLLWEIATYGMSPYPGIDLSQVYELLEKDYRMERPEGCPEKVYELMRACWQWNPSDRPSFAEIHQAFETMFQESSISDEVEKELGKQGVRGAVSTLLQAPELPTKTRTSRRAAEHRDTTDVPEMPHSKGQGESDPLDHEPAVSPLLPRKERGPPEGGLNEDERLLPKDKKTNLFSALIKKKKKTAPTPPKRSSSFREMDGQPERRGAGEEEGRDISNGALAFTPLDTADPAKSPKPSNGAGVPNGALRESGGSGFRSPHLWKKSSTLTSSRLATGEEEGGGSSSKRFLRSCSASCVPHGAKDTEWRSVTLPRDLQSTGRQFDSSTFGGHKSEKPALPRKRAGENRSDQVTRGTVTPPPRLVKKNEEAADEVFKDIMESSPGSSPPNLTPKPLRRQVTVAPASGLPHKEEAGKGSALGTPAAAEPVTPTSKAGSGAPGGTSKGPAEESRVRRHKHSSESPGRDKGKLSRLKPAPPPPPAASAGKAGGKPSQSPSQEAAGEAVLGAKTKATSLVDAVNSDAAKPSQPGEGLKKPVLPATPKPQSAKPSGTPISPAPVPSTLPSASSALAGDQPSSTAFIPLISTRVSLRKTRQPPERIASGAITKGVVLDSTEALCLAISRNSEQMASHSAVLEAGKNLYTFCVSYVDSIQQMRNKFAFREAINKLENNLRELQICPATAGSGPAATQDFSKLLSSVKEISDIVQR
Chain of Bcr/Abl fusion protein (P11274 whole entry, further chain, the tested form may be a part): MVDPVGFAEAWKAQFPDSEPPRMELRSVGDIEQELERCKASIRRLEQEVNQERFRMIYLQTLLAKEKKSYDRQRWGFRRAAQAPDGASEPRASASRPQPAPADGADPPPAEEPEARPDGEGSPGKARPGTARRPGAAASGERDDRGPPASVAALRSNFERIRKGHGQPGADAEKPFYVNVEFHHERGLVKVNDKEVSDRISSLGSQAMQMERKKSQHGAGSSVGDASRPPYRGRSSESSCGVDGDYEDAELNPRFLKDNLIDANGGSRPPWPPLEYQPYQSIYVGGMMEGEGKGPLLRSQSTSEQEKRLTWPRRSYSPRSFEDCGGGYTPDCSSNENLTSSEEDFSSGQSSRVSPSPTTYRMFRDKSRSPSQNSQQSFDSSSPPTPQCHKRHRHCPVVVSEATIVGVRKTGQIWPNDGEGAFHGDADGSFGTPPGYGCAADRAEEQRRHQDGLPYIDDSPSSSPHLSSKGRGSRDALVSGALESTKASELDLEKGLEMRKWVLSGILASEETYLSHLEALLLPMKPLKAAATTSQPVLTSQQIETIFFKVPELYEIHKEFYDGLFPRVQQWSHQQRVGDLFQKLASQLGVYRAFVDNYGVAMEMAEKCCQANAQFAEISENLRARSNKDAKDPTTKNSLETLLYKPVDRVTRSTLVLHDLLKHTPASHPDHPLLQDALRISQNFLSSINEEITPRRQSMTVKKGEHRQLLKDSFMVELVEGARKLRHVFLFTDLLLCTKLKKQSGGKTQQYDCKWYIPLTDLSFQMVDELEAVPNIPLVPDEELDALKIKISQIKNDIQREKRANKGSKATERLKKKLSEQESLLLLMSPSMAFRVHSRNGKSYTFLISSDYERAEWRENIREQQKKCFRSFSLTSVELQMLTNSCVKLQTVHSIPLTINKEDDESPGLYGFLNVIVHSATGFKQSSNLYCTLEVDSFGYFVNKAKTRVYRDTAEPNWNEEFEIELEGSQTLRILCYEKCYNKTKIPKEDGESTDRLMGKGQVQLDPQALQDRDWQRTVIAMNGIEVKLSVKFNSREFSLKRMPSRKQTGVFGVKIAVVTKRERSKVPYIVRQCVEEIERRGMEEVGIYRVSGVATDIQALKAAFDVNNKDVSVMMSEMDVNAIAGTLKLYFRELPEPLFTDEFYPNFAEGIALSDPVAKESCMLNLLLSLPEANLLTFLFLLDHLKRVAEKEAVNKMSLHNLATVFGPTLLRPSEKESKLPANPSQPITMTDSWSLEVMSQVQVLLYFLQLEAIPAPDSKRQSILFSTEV

With `CC(C)c1cccc(Nc2cc(-c3ccc(C(=O)N4CCN(C(=O)c5ccccc5F)CC4)cc3)ncn2)c1`, the IC50 in experiment [1] and in experiment [2] was over 500 µM in each case. For `O=C(c1ccc(-c2cc(Nc3ccccc3Cl)ncn2)cc1)N1CCN(C(=O)c2ccccc2F)CC1`, the IC50 in experiment [1] worked out at 141 µM; in experiment [2], 80.7 µM.

With `COc1cccc(Nc2cc(-c3ccc(C(=O)N4CCN(C(=O)c5cccc(C(F)(F)F)c5)CC4)cc3)ncn2)c1`, the IC50 in experiment [1] stood at 13.5 µM; in experiment [2], 106 µM. The like results for `CC(C)(C)c1ccc(Nc2cc(-c3ccc(C(=O)N4CCN(C(=O)c5ccccc5F)CC4)cc3)ncn2)cc1` were, in that order, 354 µM and over 500 µM. On the same counts, the results for `O=C(c1ccc(-c2cc(Nc3cccc(F)c3)ncn2)cc1)N1CCN(C(=O)c2ccccc2F)CC1` are 0.017 µM and 17.8 µM. For the molecule `O=C(c1ccc(-c2cc(Nc3ccccc3F)ncn2)cc1)N1CCN(C(=O)c2ccccc2F)CC1`, the figures for the concentration for half-maximal inhibition (IC50) in experiment [1] and in experiment [2] were 0.05 µM and 14.5 µM, respectively. Regarding `Cc1ccc(NC(=O)c2ccc(CN3CCN(C)CC3)cc2)cc1Nc1nccc(-c2cccnc2)n1` [IMATINIB], the IC50 in experiment [2] came out at 4.12 µM. For the molecule `O=C(c1ccc(-c2cc(Nc3ccc(F)c(F)c3)ncn2)cc1)N1CCN(C(=O)c2ccccc2F)CC1`, the IC50 in experiment [1] and in experiment [2] was over 500 µM in each case. On to `O=C(c1ccc(-c2cc(Nc3cccc(C(F)(F)F)c3)ncn2)cc1)N1CCN(C(=O)c2ccccc2F)CC1`, for which, in experiment [1], the IC50 turned out to be 0.872 µM. Take `O=C(c1ccc(-c2cc(Nc3ccc(Cl)cc3Cl)ncn2)cc1)N1CCN(C(=O)c2cccc(C(F)(F)F)c2)CC1`: the half-maximal inhibitory concentration (IC50) was 266 µM in experiment [1] and 562 µM in experiment [2]. In experiment [1], `CC(=O)c1cccc(Nc2cc(-c3ccc(C(=O)N4CCN(C(=O)c5ccccc5F)CC4)cc3)ncn2)c1` showed an IC50 of 0.385 µM. On to `O=C(c1ccc(-c2cc(Nc3cccc(Br)c3)ncn2)cc1)N1CCN(C(=O)c2ccccc2F)CC1`, for which the IC50 in experiment [1] and in experiment [2] was over 500 µM each time. Take `O=C(c1ccc(-c2cc(Nc3ccc(C(F)(F)F)cc3)ncn2)cc1)N1CCN(C(=O)c2ccccc2F)CC1`: the IC50 in experiment [1] was found to be 78.6 µM; in experiment [2], 283 µM. The like results for `O=C(c1ccc(-c2cc(Nc3ccc(Cl)cc3Cl)ncn2)cc1)N1CCN(C(=O)c2ccccc2F)CC1` were, in that order, over 500 µM and over 500 µM.

In experiment [1], `O=C(c1ccc(-c2cc(Nc3cccc(Cl)c3)ncn2)cc1)N1CCN(C(=O)c2ccccc2F)CC1` yielded a half-inhibitory concentration (IC50) of 91.8 µM. `O=C(c1ccc(-c2cc(Nc3ccccc3Cl)ncn2)cc1)N1CCN(C(=O)c2ccccc2Cl)CC1`: the values for the IC50 in experiment [1] and in experiment [2] were 0.07 µM and 21.4 µM, respectively. In experiment [1], `O=C(c1ccc(-c2cc(Nc3cccc(F)c3)ncn2)cc1)N1CCN(C(=O)c2ccccc2Cl)CC1` displayed a half-maximal inhibitory concentration (IC50) of 6.06 µM. For `O=C(c1ccc(-c2cc(Nc3ccc(Br)cc3)ncn2)cc1)N1CCN(C(=O)c2ccccc2F)CC1`, 306 µM corresponded to half-maximal inhibition in experiment [2] (IC50). As to `O=C(c1ccc(-c2cc(Nc3ccc(F)cc3)ncn2)cc1)N1CCN(C(=O)c2ccccc2F)CC1`, the IC50 is 277 µM in experiment [1] and 363 µM in experiment [2]. `Cc1ccc(Nc2cc(-c3ccc(C(=O)N4CCN(C(=O)c5ccccc5F)CC4)cc3)ncn2)cc1` yielded a half-maximal inhibitory concentration (IC50) in experiment [2] of over 500 µM. Consider `CC(C)(C)c1ccc(Nc2cc(-c3ccc(C(=O)N4CCN(C(=O)c5ccccc5Cl)CC4)cc3)ncn2)cc1`, for which, in experiment [1], the half-maximal inhibitory concentration (IC50) is over 500 µM. Turning to `O=C(c1ccc(-c2cc(Nc3ccc(F)cc3)ncn2)cc1)N1CCN(C(=O)c2cccc(C(F)(F)F)c2)CC1`, the half-inhibitory concentration (IC50) in experiment [1] worked out at 1.44 µM; in experiment [2] it was 86.9 µM. For `O=C(c1ccc(-c2cc(Nc3cccc(C(F)(F)F)c3)ncn2)cc1)N1CCN(C(=O)c2cccc(C(F)(F)F)c2)CC1`, the IC50 in experiment [1] was 0.563 µM; in experiment [2], 25.9 µM. The like results for `O=C(c1ccc(-c2cc(Nc3ccc(Cl)c(Cl)c3)ncn2)cc1)N1CCN(C(=O)c2ccccc2F)CC1` were, in that order, over 500 µM and over 500 µM.

The molecule `COc1cccc(Nc2cc(-c3ccc(C(=O)N4CCN(C(=O)c5ccccc5Cl)CC4)cc3)ncn2)c1` displayed an IC50 in experiment [2] of 102 µM.

Take `O=C(c1ccc(-c2cc(Nc3cc(C(F)(F)F)cc(C(F)(F)F)c3)ncn2)cc1)N1CCN(C(=O)c2ccccc2F)CC1`: the IC50 in experiment [1] is 0.13 µM; in experiment [2], 60.4 µM. Molecule `COc1cccc(Nc2cc(-c3ccc(C(=O)N4CCN(C(=O)c5ccccc5F)CC4)cc3)ncn2)c1` displayed a half-maximal inhibitory concentration (IC50) in experiment [1] of 16.1 µM. `Cc1ccc(Nc2cc(-c3ccc(C(=O)N4CCN(C(=O)c5ccccc5F)CC4)cc3)ncn2)cc1Cl`: the IC50 in experiment [1] and in experiment [2] was over 500 µM in each case.

These data come from ChEMBL document CHEMBL3352374, “Discovery of novel Bcr-Abl inhibitors targeting myristoyl pocket and ATP site” (Bioorg Med Chem, 2014).
